# Data taken from ChEMBL document CHEMBL1649247, “Fluoroquinolone resistance in Mycobacterium tuberculosis and mutations in gyrA and gyrB” (2009).
# Active and inactive are the calls of the source. The rule behind the calls is not given here.
# Legend:
# [1] = tested on: Mycobacterium tuberculosis; assay: Antimycobacterial activity against Mycobacterium tuberculosis 08-0787 harboring gyrA Asp94His mutant gene and deletion of codons 678 and 679 in gyrB mutant gene by resazurin microtiter assay; type: functional
# Procedure, shortened: (§1)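 Isolates taken from fresh Löwenstein-Jensen subcultures grown at 37°C for at most 4 weeks. Drug stocks 1 mg/ml in 0.1 N NaOH, filter sterilized, stored at −20°C less than 2 months. MIC read by resazurin microtiter assay following a previously described protocol.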
# [2] = tested on: Mycobacterium tuberculosis; assay: Antimycobacterial activity against Mycobacterium tuberculosis 08-0771 harboring gyrA putative promoter mutant gene assessed as microbial susceptibility by agar proportion method; type: functional, organism-based
# Procedure, shortened: (§2)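 Clinical isolates freshly subcultured on Löwenstein-Jensen medium, held at 37°C no longer than 4 weeks. Fluoroquinolone stocks 1 mg/ml in 0.1 N NaOH, filter sterilized, kept at −20°C under 2 months. Standard proportion method on 7H11 agar; breakpoints 2 mg/liter ofloxacin, 0.5 mg/liter moxifloxacin and gatifloxacin; scored susceptible or resistant.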
# [3] = tested on: Mycobacterium tuberculosis; assay: Antimycobacterial activity against multidrug-resistant Mycobacterium tuberculosis 08-0810 harboring gyrA Asp94Tyr mutant gene assessed as microbial susceptibility by agar proportion method; type: functional, organism-based
# Procedure, shortened: (§3)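 Clinical isolates freshly subcultured on Löwenstein-Jensen medium at 37°C for no more than 4 weeks. Susceptibility by standard proportion method on 7H11 agar at breakpoints of 2 mg/liter ofloxacin and 0.5 mg/liter moxifloxacin and gatifloxacin. Drug stocks 1 mg/ml in 0.1 N NaOH, filter sterilized, held at −20°C under 2 months. Isolates scored susceptible or resistant.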
# [4] = tested on: Mycobacterium tuberculosis; assay: Antimycobacterial activity against multidrug-resistant Mycobacterium tuberculosis 08-0790 harboring gyrA Ala90Val mutant gene assessed as microbial susceptibility by agar proportion method; type: functional, organism-based; procedure, shortened: as §3
# [5] = tested on: Mycobacterium tuberculosis; assay: Antimycobacterial activity against Mycobacterium tuberculosis 08-0745 harboring gyrA Asp89Asn mutant gene assessed as microbial susceptibility by agar proportion method; type: functional, organism-based; procedure, shortened: as §2
# [6] = tested on: Mycobacterium tuberculosis; assay: Antimycobacterial activity against multidrug-resistant Mycobacterium tuberculosis 02-1234 harboring gyrA Asn533Thr gyrB mutant gene by resazurin microtiter assay; type: functional; procedure, shortened: as §1
# [7] = tested on: Mycobacterium tuberculosis; assay: Antimycobacterial activity against Mycobacterium tuberculosis 08-0771 harboring gyrA putative promoter mutant gene by resazurin microtiter assay; type: functional; procedure, shortened: as §1
# [8] = tested on: Mycobacterium tuberculosis; assay: Antimycobacterial activity against Mycobacterium tuberculosis 08-0815 harboring gyrA Thr80Ala and Ala90Gly mutant gene assessed as microbial susceptibility by agar proportion method; type: functional, organism-based; procedure, shortened: as §2
# [9] = tested on: Mycobacterium tuberculosis; assay: Antimycobacterial activity against multidrug-resistant Mycobacterium tuberculosis 01-2834 by resazurin microtiter assay; type: functional; procedure, shortened: as §1
# [10] = tested on: Mycobacterium tuberculosis; assay: Antimycobacterial activity against Mycobacterium tuberculosis 08-0787 harboring gyrA Asp94His mutant gene assessed as microbial susceptibility and deletion of codons 678 and 679 in gyrB mutant gene assessed as microbial susceptibility by agar proportion method; type: functional, organism-based; procedure, shortened: as §2
# [11] = tested on: Mycobacterium tuberculosis; assay: Antimycobacterial activity against multidrug-resistant Mycobacterium tuberculosis 02-2399 harboring gyrA Asp94Tyr mutant gene by resazurin microtiter assay; type: functional; procedure, shortened: as §1
# [12] = tested on: Mycobacterium tuberculosis; assay: Antimycobacterial activity against multidrug-resistant Mycobacterium tuberculosis 08-0810 harboring gyrA Asp94Tyr mutant gene by resazurin microtiter assay; type: functional
# Procedure, shortened: (§4)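 MIC was read by resazurin microtiter assay against ofloxacin, moxifloxacin and gatifloxacin. Isolates were used as fresh Löwenstein-Jensen subcultures kept at 37°C for no longer than 4 weeks.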
# [13] = tested on: Mycobacterium tuberculosis; assay: Antimycobacterial activity against multidrug-resistant Mycobacterium tuberculosis 08-0779 assessed as microbial susceptibility by agar proportion method; type: functional, organism-based; procedure, shortened: as §3
# [14] = tested on: Mycobacterium tuberculosis; assay: Antimycobacterial activity against multidrug-resistant Mycobacterium tuberculosis 08-0821 harboring gyrA Asp94Tyr mutant gene assessed as microbial susceptibility by agar proportion method; type: functional, organism-based; procedure, shortened: as §3
# [15] = tested on: Mycobacterium tuberculosis; assay: Antimycobacterial activity against multidrug-resistant Mycobacterium tuberculosis 08-0794 harboring gyrA Thr80Ala mutant gene assessed as microbial susceptibility by agar proportion method; type: functional, organism-based; procedure, shortened: as §3
# [16] = tested on: Mycobacterium tuberculosis; assay: Antimycobacterial activity against Mycobacterium tuberculosis 08-0773 harboring gyrA Pro8Ala mutant gene by resazurin microtiter assay; type: functional; procedure, shortened: as §1
# [17] = tested on: Mycobacterium tuberculosis; assay: Antimycobacterial activity against multidrug-resistant Mycobacterium tuberculosis 01-0930 harboring gyrA Ala90Val mutant gene by resazurin microtiter assay; type: functional; procedure, shortened: as §1
# [18] = tested on: Mycobacterium tuberculosis; assay: Antimycobacterial activity against Mycobacterium tuberculosis 02-1975 harboring gyrA Asp94Gly mutant gene by resazurin microtiter assay; type: functional; procedure, shortened: as §1
# [19] = tested on: Mycobacterium tuberculosis; assay: Antimycobacterial activity against multidrug-resistant Mycobacterium tuberculosis 99-1914 harboring gyrA Asp94Gly mutant gene by resazurin microtiter assay; type: functional; procedure, shortened: as §4
# [20] = tested on: Mycobacterium tuberculosis; assay: Antimycobacterial activity against multidrug-resistant Mycobacterium tuberculosis 08-0785 harboring gyrA Ala90Val mutant gene assessed as microbial susceptibility by agar proportion method; type: functional, organism-based; procedure, shortened: as §3
# [21] = tested on: Mycobacterium tuberculosis; assay: Antimycobacterial activity against Mycobacterium tuberculosis 04-0649 harboring gyrA Asp94Asn mutant gene assessed as microbial susceptibility by agar proportion method; type: functional, organism-based; procedure, shortened: as §2
# [22] = tested on: Mycobacterium tuberculosis; assay: Antimycobacterial activity against Mycobacterium tuberculosis 04-0649 harboring gyrA Asp94Asn mutant gene by resazurin microtiter assay; type: functional; procedure, shortened: as §1
# [23] = tested on: Mycobacterium tuberculosis; assay: Antimycobacterial activity against multidrug-resistant Mycobacterium tuberculosis 08-0746 assessed as microbial susceptibility by agar proportion method; type: functional, organism-based; procedure, shortened: as §3
# [24] = tested on: Mycobacterium tuberculosis; assay: Antimycobacterial activity against multidrug-resistant Mycobacterium tuberculosis 08-0744 harboring gyrA Asp94Tyr mutant gene assessed as microbial susceptibility by agar proportion method; type: functional, organism-based; procedure, shortened: as §3
# [25] = tested on: Mycobacterium tuberculosis; assay: Antimycobacterial activity against multidrug-resistant Mycobacterium tuberculosis 02-2399 harboring gyrA Asp94Tyr mutant gene assessed as microbial susceptibility by agar proportion method; type: functional, organism-based; procedure, shortened: as §2
# [26] = tested on: Mycobacterium tuberculosis; assay: Antimycobacterial activity against multidrug-resistant Mycobacterium tuberculosis 99-1914 harboring gyrA Asp94Gly mutant gene assessed as microbial susceptibility by agar proportion method; type: functional, organism-based; procedure, shortened: as §3
# [27] = tested on: Mycobacterium tuberculosis; assay: Antimycobacterial activity against Mycobacterium tuberculosis 08-0745 harboring gyrA Asp89Asn mutant gene by resazurin microtiter assay; type: functional; procedure, shortened: as §1
# [28] = tested on: Mycobacterium tuberculosis; assay: Antimycobacterial activity against multidrug-resistant Mycobacterium tuberculosis 04-0519 harboring gyrA Ala90Val and Asp94Asn mutant gene assessed as microbial susceptibility by agar proportion method; type: functional, organism-based; procedure, shortened: as §3
# [29] = tested on: Mycobacterium tuberculosis; assay: Antimycobacterial activity against multidrug-resistant Mycobacterium tuberculosis 08-0779 by resazurin microtiter assay; type: functional; procedure, shortened: as §4
# [30] = tested on: Mycobacterium tuberculosis; assay: Antimycobacterial activity against Mycobacterium tuberculosis 08-0773 harboring gyrA Pro8Ala mutant gene assessed as microbial susceptibility by agar proportion method; type: functional, organism-based; procedure, shortened: as §2
# [31] = tested on: Mycobacterium tuberculosis; assay: Antimycobacterial activity against multidrug-resistant Mycobacterium tuberculosis 02-2934 harboring gyrA Ala90Val mutant gene assessed as microbial susceptibility by agar proportion method; type: functional, organism-based; procedure, shortened: as §2
# [32] = tested on: Mycobacterium tuberculosis; assay: Antimycobacterial activity against multidrug-resistant Mycobacterium tuberculosis 01-1647 harboring gyrA Ala90Val mutant gene assessed as microbial susceptibility by agar proportion method; type: functional, organism-based; procedure, shortened: as §2
# [33] = tested on: Mycobacterium tuberculosis; assay: Antimycobacterial activity against multidrug-resistant Mycobacterium tuberculosis 03-0738 harboring gyrA Ala90Val mutant gene by resazurin microtiter assay; type: functional; procedure, shortened: as §4
# [34] = tested on: Mycobacterium tuberculosis; assay: Antimycobacterial activity against multidrug-resistant Mycobacterium tuberculosis 02-0319 harboring gyrA Asp94Ala mutant gene by resazurin microtiter assay; type: functional; procedure, shortened: as §1
# [35] = tested on: Mycobacterium tuberculosis; assay: Antimycobacterial activity against multidrug-resistant Mycobacterium tuberculosis 08-0746 by resazurin microtiter assay; type: functional; procedure, shortened: as §4
# [36] = tested on: Mycobacterium tuberculosis; assay: Antimycobacterial activity against multidrug-resistant Mycobacterium tuberculosis 02-2934 harboring gyrA Ala90Val mutant gene by resazurin microtiter assay; type: functional; procedure, shortened: as §1
# [37] = tested on: Mycobacterium tuberculosis; assay: Antimycobacterial activity against multidrug-resistant Mycobacterium tuberculosis 01-0172 harboring gyrA Asp94Ala mutant gene by resazurin microtiter assay; type: functional; procedure, shortened: as §1
compound,measurement,setting,value
CC1COc2c(N3CCN(C)CC3)c(F)cc3c(=O)c(C(=O)O)cn1c23 (configuration not stated) [OFLOXACIN],MIC,[1],4 µg/mL
same,Activity,[2],Active
same,Activity,[3],inactive
same,Activity,[4],inactive
same,Activity,[5],inactive
same,MIC,[6],1 µg/mL
same,MIC,[7],1 µg/mL
same,Activity,[8],Active
same,MIC,[9],4 µg/mL
same,Activity,[10],inactive
same,MIC,[11],4 µg/mL
same,MIC,[12],8 µg/mL
same,Activity,[13],Active
same,Activity,[14],inactive
same,Activity,[15],Active
same,MIC,[16],0.5 µg/mL
same,MIC,[17],4 µg/mL
same,MIC,[18],8 µg/mL
same,MIC,[19],8 µg/mL
same,Activity,[20],inactive
same,Activity,[21],inactive
same,MIC,[22],16 µg/mL
same,Activity,[23],Active
same,Activity,[24],inactive
same,Activity,[25],inactive
same,Activity,[26],inactive
same,MIC,[27],4 µg/mL
same,Activity,[28],inactive
same,MIC,[29],0.5 µg/mL
same,Activity,[30],Active
same,Activity,[31],inactive
same,Activity,[32],inactive
same,MIC,[33],4 µg/mL
same,MIC,[34],4 µg/mL
same,MIC,[35],0.5 µg/mL
same,MIC,[36],4 µg/mL
same,MIC,[37],4 µg/mL
